Converted amounts (≈) assume the structure as drawn.
Experiments:
Candida albicans [1] = experiment: Antifungal activity against Candida albicans MTCC 3958 assessed as zone of growth inhibition after 48 hrs; assay type: functional
Summary of the method: (§1)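 Agar well diffusion: Malt Yeast Agar (C. albicans) or Czapek Yeast Extract Agar (A. niger) swabbed with 100 µL inoculum at 1×10^5 CFU/mL; 6 mm wells filled with 128 µg/50 µL compound in 5% DMSO (10% DMSO for poorly soluble ones). DMSO negative controls, fluconazole reference. 28 °C for 48 h; zone of inhibition as mean of triplicates.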

Candida albicans [2] = experiment: Antifungal activity against Candida albicans MTCC 3958 after 48 hrs; assay type: functional; conditions: MTCC 3958, 48 h
Summary of the method: (§2)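 Broth tube dilution MIC: tested at 128, 64, 32, 16 and 8 μg/mL; Yeast Malt Broth for C. albicans, Czapek Dox Broth for A. niger. Inoculum 1×10³ CFU/mL final; 5% DMSO negative control, fluconazole reference. Incubated dark on rotary shaker (180 rpm), 28 °C, 48 h (C. albicans) or 72 h (A. niger); lowest concentration preventing visible growth recorded.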

Aspergillus niger [3] = experiment: Antifungal activity against Aspergillus niger MTCC 9933 assessed as zone of growth inhibition after 48 hrs; assay type: functional; summary of the method: as §1
Aspergillus niger [4] = experiment: Antifungal activity against Aspergillus niger MTCC 9933 after 72 hrs; assay type: functional; conditions: MTCC 9933, 72 h; summary of the method: as §2
Erythrocyte = experiment: Cytotoxicity against sheep RBC assessed as cell viability at 1 mg/ml after 24 hrs by MTT assay relative to control; assay type: cell-based, Ovis aries
Summary of the method: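 Sheep blood mixed 10:3 with Alsever's solution. Plasma was removed by centrifugation, and cells were washed three times in 1X PBS and diluted to 1×10^5 cells/mL. Cells were preincubated 24 h at 37 °C, then exposed to compound for 24 h at 37 °C. MTT (5 mg/ml stock) was added for 4 h, formazan was dissolved in DMSO, and A595 was read. Control wells received 10% DMSO diluent.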

Compound	inhibition zone (IZ) (Candida albicans [1]) [mm]	MIC90 (Candida albicans [2]) [µg/mL]	inhibition zone (IZ) (Aspergillus niger [3]) [mm]	MIC90 (Aspergillus niger [4]) [µg/mL]	Activity (Erythrocyte)
COC(=O)CNC(=O)C(=O)c1c[nH]c2ccccc12	10	128 (≈ 492 µM)	–	–	–
O=C(O)CC[C@H](NC(=O)C(=O)c1cn(Cc2cn(Cc3ccccc3)nn2)c2ccccc12)C(=O)O	14	32 (≈ 65.4 µM)	12	> 32	–
O=C(O)CNC(=O)C(=O)c1cn(Cc2cn(Cc3ccccc3)nn2)c2ccccc12	13	32 (≈ 76.7 µM)	10	128 (≈ 307 µM)	–
COC(=O)[C@H](Cc1ccc(O)cc1)NC(=O)C(=O)c1cn(Cc2cn(Cc3ccccc3)nn2)c2ccccc12	8	128 (≈ 238 µM)	10	128 (≈ 238 µM)	–
C#CCn1cc(C(=O)C(=O)N[C@@H](CC(=O)OC)C(=O)OC)c2ccccc21	13	64 (≈ 173 µM)	–	–	–
C#CCn1cc(C(=O)C(=O)N[C@@H](Cc2ccc(O)cc2)C(=O)OC)c2ccccc21	11	64 (≈ 158 µM)	10	128 (≈ 317 µM)	–
O=C(N[C@@H](Cc1ccc(OCc2cn(Cc3ccccc3)nn2)cc1)C(=O)O)C(=O)c1cn(Cc2cn(Cc3ccccc3)nn2)c2ccccc12	16	16 (≈ 23 µM)	15	32 (≈ 46.1 µM)	Non-Toxic
COC(=O)[C@H](Cc1c[nH]c2ccccc12)NC(=O)C(=O)c1cn(Cc2cn(Cc3ccccc3)nn2)c2ccccc12	9	128 (≈ 228 µM)	12	64 (≈ 114 µM)	–
COC(=O)C[C@H](NC(=O)C(=O)c1c[nH]c2ccccc12)C(=O)OC	15	32 (≈ 96.3 µM)	13	64 (≈ 193 µM)	–
C#CCn1cc(C(=O)C(=O)N[C@@H](Cc2c[nH]c3ccccc23)C(=O)OC)c2ccccc21	10	128 (≈ 299 µM)	9	> 128	–
COC(=O)CC[C@H](NC(=O)C(=O)c1c[nH]c2ccccc12)C(=O)OC	–	–	9	> 128	–
O=C(O)C[C@H](NC(=O)C(=O)c1cn(Cc2cn(Cc3ccccc3)nn2)c2ccccc12)C(=O)O	15	32 (≈ 67.3 µM)	13	64 (≈ 135 µM)	–
COC(=O)CC[C@H](NC(=O)C(=O)c1cn(Cc2cn(Cc3ccccc3)nn2)c2ccccc12)C(=O)OC	10	64 (≈ 124 µM)	11	64 (≈ 124 µM)	–
COC(=O)[C@H](Cc1ccc(O)cc1)NC(=O)C(=O)c1c[nH]c2ccccc12	–	–	9	> 128	–
COC(=O)[C@H](Cc1ccc(OCc2cn(Cc3ccccc3)nn2)cc1)NC(=O)C(=O)c1cn(Cc2cn(Cc3ccccc3)nn2)c2ccccc12	–	–	13	64 (≈ 90.3 µM)	–
C#CCn1cc(C(=O)C(=O)N[C@@H](CCC(=O)OC)C(=O)OC)c2ccccc21	9	128 (≈ 333 µM)	–	–	–
C#CCOc1ccc(C[C@H](NC(=O)C(=O)c2cn(CC#C)c3ccccc23)C(=O)OC)cc1	13	64 (≈ 145 µM)	13	64 (≈ 145 µM)	–
O=C(N[C@@H](Cc1ccc(O)cc1)C(=O)O)C(=O)c1cn(Cc2cn(Cc3ccccc3)nn2)c2ccccc12	15	16 (≈ 30.6 µM)	13	> 32	–
COC(=O)[C@H](Cc1c[nH]c2ccccc12)NC(=O)C(=O)c1c[nH]c2ccccc12	14	32 (≈ 82.2 µM)	–	–	–
COC(=O)CNC(=O)C(=O)c1cn(Cc2cn(Cc3ccccc3)nn2)c2ccccc12	12	64 (≈ 148 µM)	11	64 (≈ 148 µM)	–
C#CCn1cc(C(=O)C(=O)NCC(=O)OC)c2ccccc21	11	64 (≈ 215 µM)	–	–	–
O=C(N[C@@H](Cc1c[nH]c2ccccc12)C(=O)O)C(=O)c1cn(Cc2cn(Cc3ccccc3)nn2)c2ccccc12	14	32 (≈ 58.5 µM)	14	> 32	–
COC(=O)C[C@H](NC(=O)C(=O)c1cn(Cc2cn(Cc3ccccc3)nn2)c2ccccc12)C(=O)OC	11	128 (≈ 254 µM)	–	–	–
OC(Cn1cncn1)(Cn1cncn1)c1ccc(F)cc1F [FLUCONAZOLE]	19	16 (≈ 52.2 µM)	18	8 (≈ 26.1 µM)	–

Source: ChEMBL document CHEMBL4152315, “Rational modification of a lead molecule: Improving the antifungal activity of indole - triazole - amino acid conjugates” (Eur J Med Chem, 2018)
